The entries come from a sample that favours hits as a whole.
PolyA inh: inhibitors of polyadenylation in S. cerevisiae | S. cerevisiae SKY197-pL101 polyadenylation reporter, beta-gal luminescence; efflux-impaired pdr1/pdr3 knockout yeast; score 100 = 6 SD above DMSO | activity score, % at 12 µM | 0.02% of 300,000 active | AID 1875;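 active means lowest replicate activity score at least 50, where 100 means six control SD above control mean; inconclusive means lowest score under 50 but half or more replicates reach 50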;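 further: yeast exposed to compound for 9 h at 30 °C; higher score means more reporter readthrough which indicates perturbed polyadenylation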
NALP1 inh: blocks the NALP1 inflammasome reconstituted in yeast | S. cerevisiae NALP1/ASC/caspase-1 growth, X-gal OD620, 72 h | inhibition, % at 10 µM | 0.61% of 280,000 active | AID 2071; in the data active means inhibition mostly above about 24%, no sharp cut-off; inactive means mostly below about 32%
T cruzi inh: T. cruzi replication inhibition | T. cruzi beta-gal in NIH3T3, luminescence, 90 h | inhibition, % (no concentration beside the values) | 1.4% of 300,000 active | AID 1885;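 active means mean inhibition across valid replicates above about 55%, limit read from the data; inconclusive means mean below that limit but half or more replicates reach it; inactive means mean below it, under half of replicates reach it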;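 further: signal also drops with host cell toxicity which is not excluded here; 0% = plate median of DMSO wells and 100% = zero luminescence signal; higher percent means less beta-gal luminescence so fewer parasites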
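System – NIH/3T3 host cells with β-galactosidase reporter T. cruzi · Doses – single 50 nL compound addition per well in DMSO · Reagent – 5000 T. cruzi trypomastigotes/well · Medium – Low-serum DMEM with 2% FBS · Timing – ≥90 h infection period, 3 h prior cell attachment · Evaluation – parasite load inhibition, % · Technique – GalScreen luminescence, 60 min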
Calb FLC: C. albicans growth modulation with fluconazole; 0.57% of 300,000 active; C. albicans CaCi-2 (fluconazole-resistant clinical isolate) + fluconazole, Alamar Blue growth, 48 h; growth inhibition, % (no concentration beside the values);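 active means growth inhibition above about 58% in most replicates, limit read from the data, passing the limit was not always enough; inconclusive means exactly half the replicates above a set limit; inactive means most replicates below a set limit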;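 further: all wells also contain fluconazole at 8 µg/ml as a sub-toxic cotreatment; 0% = median of DMSO wells and 100% = median of geldanamycin control wells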
NALP3 yeast inh: blocks the NALP3 inflammasome reconstituted in yeast. Yeast reconstituted NLRP3/ASC/caspase-1, beta-gal luminescence, 24 h. inhibition, % at 10 µM. 0.39% of 330,000 active. AID 2825;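 active means inhibition of 50% or more; inactive means inhibition below 50%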;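 further: plate controls were induced DMSO wells for no effect and uninduced yeast grown without galactose for full effect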
Lmaj promast: inhibitors of Leishmania major promastigote growth | Leishmania major promastigotes, resazurin fluorescence viability | inhibition, % at 10 µM | 9% of 200,000 active; in the data active means inhibition above about 50%;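 further: promastigotes grown with compound for 44 hours at 28 °C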
Numbers without * were called inactive; ? = inconclusive; · = no result given.

SMILES	PolyA inh	NALP1 inh	T cruzi inh	Calb FLC	NALP3 yeast inh	Lmaj promast
CN(C)c1ccc(-c2ccccc2)nn1	12.5	-8.5	-5.3	-8.6	35.1	-1.5
CCN(CC)CCCNC(=O)C1CCN(C(=O)c2cc3sccc3n2Cc2ccc(F)cc2)CC1	-2.0	5.2	43.8	-10.1	15.4	99.4*
CCN(CC)S(=O)(=O)c1ccc(N/N=C/c2cc(OC)ccc2O)nc1	-9.4	34.7	10.1	23.1	11.5	91.8*
COc1ccccc1-c1c(C)nn2c(N3CCCCCC3)cc(C)nc12	8.6	24.7	42.9	1.9	33.3	79.1*
Cc1ccc(-n2ncc3c2CC(C)(C)CC3NC(=O)CCN2CCCO2)cc1 (configuration not stated)	10.7	15.8	-3.6	-18.7	11.7	·
Cc1occc1-c1nnc(-c2cc([N+](=O)[O-])cc([N+](=O)[O-])c2)o1	-19.8	5.3	66.1*	-2.1	27.5	82.1*
CCC(C)N1CCN(S(=O)(=O)c2ccc3ccccc3c2)CC1 (configuration not stated)	4.8	9.8	2.5	-2.8	30.2	·
CC/C(=N\NC(=O)Nc1ccccc1)c1ccccc1	-11.1	12.8	7.6	-7.0	28.3	13.0
Cc1ccc(CC(=O)Nc2nnc(-c3ccc(F)cc3)o2)c(C)c1	5.5	25.0	-2.9	-2.6	0.6	·
COC(=O)c1cc(=O)n(Cc2ccco2)c(=Nc2ccc(F)cc2)s1	-7.9	5.7	51.4	4.0	5.5	95.6*
CCCCN(C(=O)C1CC(=O)N(c2ccc(C)cc2)C1)c1c(N)n(CCC)c(=O)[nH]c1=O (configuration not stated)	·	·	·	·	10.3	·
CCN(CC)c1ccc(/C=N/NC(=O)c2ccc3nc[nH]c3c2)c(O)c1	-2.8	·	10.4	109.3*	6.5	·
Brc1ccc(-c2ccc(/C=N/Nc3nc4ccccc4[nH]3)o2)cc1	-17.5	23.0	61.8*	50.4	8.8	79.5*
CN(C)CCCN1C(=O)c2cccc3c(Br)ccc(c23)C1=O	-9.7	11.2	42.4	40.8	2.8	99.6*
COc1cccc(C2CC(c3ccc(Br)cc3)=NN2C(=O)c2ccncc2)c1OC (configuration not stated)	8.8	19.4	33.2	?	10.4	61.2*
Nc1c(C(=O)Nc2ccc(Cl)c(Cl)c2)sc2nc(-c3cccnc3)ccc12	-0.9	39.4	8.8	-17.1	6.6	58.9*
CCCCn1c(N)c(N(CC(C)C)C(=O)c2oc3ccc(OCC)cc3c2C)c(=O)[nH]c1=O	7.8	36.3*	4.9	15.9	10.7	·
Cc1ccc([N+](=O)[O-])cc1NC(=O)CN(C(=O)c1ccc(Cl)cc1)C1CCCCC1	-8.9	2.4	16.6	16.4	11.4	32.6
O=S(=O)(Nc1cccc(S(=O)(=O)N2CCCCC2)c1)c1ccccc1F	·	·	·	·	-13.1	·
COc1cccc(CN2CCN(Cc3cc(OC)c(OC)c(OC)c3)CC2)c1OC	-14.0	19.6	-0.8	-6.5	4.7	·
O=C(O)C1CCCN1S(=O)(=O)c1cccc2nsnc12 (configuration not stated)	4.0	0.9	-27.5	3.2	10.2	12.7
CCCCC(=O)NC(c1ccc(C(C)C)cc1)c1ccc2cccnc2c1O (configuration not stated)	-13.9	23.5	44.2	-1.9	21.4	·
Cc1cc(C)cc(C(=O)Nc2cc3c4c(c2)CC(=O)N4CCC3)c1	-14.2	·	-13.9	-3.1	23.0	·
Cc1cc(C)c(OC2(c3ccccc3)OC(=O)c3ccccc32)c(C)c1 (configuration not stated)	1.7	-9.8	14.6	8.5	3.0	3.2
Cc1ccc(S(=O)(=O)CC(CN2CCOCC2)N2CCOCC2)cc1 (configuration not stated)	9.4	2.2	-17.0	-18.7	-0.9	-3.7
SMILES	PolyA inh	NALP1 inh	T cruzi inh	Calb FLC	NALP3 yeast inh	Lmaj promast
COc1cc(SC#N)ccc1N=Cc1c(C)[nH]n(-c2ccc(C)c(C)c2)c1=O	-5.7	9.7	28.4	10.6	15.5	98.7*
CCC(Oc1ccccc1)C(=O)Nc1nc2ccccc2[nH]1 (configuration not stated)	-7.2	0.3	0.6	-36.3	4.3	99.6*
CCNc1nc(NC(C)C)nc(SCCOc2ccc(C)cc2)n1	-7.6	32.6	4.4	-5.4	22.9	49.9
Cc1ccc(S(=O)(=O)Nc2n[nH]nc2C(=O)NC2CCCCC2)cc1	-6.5	-0.1	-7.1	?	4.8	-10.1
COC(=O)c1c(-c2cccs2)csc1NC(=O)c1cccnc1	-3.6	13.9	0.0	94.8*	18.9	6.8
O=C(c1nc2ccccn2c1CN1CCC(Cc2ccccc2)CC1)N1CCCC1	4.6	-4.5	16.4	-2.6	6.0	68.9*
COc1ccc2cc(CN(CC3COCCO3)S(=O)(=O)c3ccc(Cl)cc3)c(=O)[nH]c2c1 (configuration not stated)	18.3	26.4	8.1	2.1	5.3	9.1
Cc1cccc(C)c1OCC(=O)N/N=C/c1ccc2c(c1)OCO2	21.5	28.4	-15.1	-6.3	33.7	-3.5
O=C(COC(=O)CNC(=O)c1ccccc1Cl)Nc1cc(C(F)(F)F)ccc1Cl	·	·	·	·	12.9	·
Cc1cc(NC(=O)COC(=O)[C@H](Cc2c[nH]c3ccccc23)NC(=O)c2ccc(F)cc2)no1	5.1	-5.7	-13.1	24.6	8.0	-3.9
C=CC[n+]1c(-c2ccc(Cl)cc2Cl)csc1Nc1ccc(NC(C)=O)cc1	-2.3	-3.4	40.8	0.1	21.8	52.5*
COc1cccc(C(NC(C)=O)c2ccc3cccnc3c2O)c1 (configuration not stated)	-2.4	8.0	56.5*	79.6*	32.8	·
CCOC(=O)N1CCN(S(=O)(=O)c2ccc(C(=O)Nc3nnc(CC)o3)cc2)CC1	10.4	22.2	-9.9	6.0	10.3	59.0*
CC1=C(C)/C(=N/OC(=O)c2cccc([N+](=O)[O-])c2)C=CC1=O	21.6	2.1	-26.7	68.4	-0.4	100.5*
CCOc1ccc2nc(N3CCC(C(=O)N4CCN(C5CCCCC5)CC4)CC3)sc2c1	-12.9	25.0	7.0	-1.4	7.6	95.4*
O=C(CCCc1ccccc1)Nc1ccnn1C1CCN(Cc2ccc(CO)o2)CC1	-7.2	14.8	-1.6	4.1	19.7	·
C=CCOC(=O)C1=C(C)NC(SCC)=C(C#N)C1c1ccc(Cl)cc1 (configuration not stated)	-20.4	9.4	51.3	2.6	15.1	100.0*
COc1ccc(C2C(C#N)=C(/N=C/N3CCN(C)CC3)OC3=C2C(=O)CC(C)(C)C3)cc1OC (configuration not stated)	-11.0	20.7	4.4	13.8	2.3	63.9*
O=C(Nc1cccc(Cl)c1)N(Cc1nc2ccccc2c(=O)[nH]1)Cc1cccs1	6.8	-5.7	32.1	-6.0	5.5	43.0

Assay outcomes: PubChem BioAssay, several laboratories
